Source: PubChem BioAssay
Hits are enriched below; roughly 2.1% of the tested compounds scored in any of these assays.
m5-HT2A agonist = activates the mouse 5-HT2A serotonin receptor | AID 624169 | activation, % at 7.6 µM | hit rate 0.66% among 360,000 | CHO-K1 mHTR2A beta-arrestin complementation, luminescence; percent of 30 µM serotonin response;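 active = activation above a run cutoff, the mean activation of all tested compounds plus 3 SD, cut at about 14% in these data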
APJ agonist = activates the human apelin receptor APJ | P35414 | CHO-K1 APJ PathHunter beta-arrestin, luminescence; 0% DMSO wells, 100% apelin | activation, % at 20 µM | hit rate 0.11% among 330,000 | AID 2520;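 active = activation more than six SD over the plate average, tested at 20 µM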
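Material: engineered CHO-K1 APJ arrestin reporter cells; amount: 1000 CHO-K1 reporter cells seeded per well; incubation: compound stimulation 90 min at 25 °C, detection 60 min; signal: luminescent beta-gal fragment complementation, chemiluminescent substrate; read-out basis: APJ agonist activity; controls: DMSO-only wells as negative, 10 nM Apelin-13 as positive control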
APJ antag = antagonists of human APJ apelin receptor. inhibition, % at 20 µM. hit rate 0.32% among 330,000. P35414. CHO-K1 APJ beta-arrestin complementation, luminescence;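 active = inhibition above about 40% at 20 µM, limit read from the data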;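 also: cells challenged with 10 nM apelin-13 agonist together with compound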
CXCR6 block = CXCR6 (human) receptor inhibition; O00574; CHO-K1 PathHunter CXCR6 beta-arrestin, luminescence; inhibition, % at 20 µM; hit rate 0.36% among 360,000; in the data active = inhibition above about 34%, passing the limit was not always enough;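 also: antagonist mode with CXCL16 agonist at 10 nM final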
Target sequence (O00574 whole entry, looked up): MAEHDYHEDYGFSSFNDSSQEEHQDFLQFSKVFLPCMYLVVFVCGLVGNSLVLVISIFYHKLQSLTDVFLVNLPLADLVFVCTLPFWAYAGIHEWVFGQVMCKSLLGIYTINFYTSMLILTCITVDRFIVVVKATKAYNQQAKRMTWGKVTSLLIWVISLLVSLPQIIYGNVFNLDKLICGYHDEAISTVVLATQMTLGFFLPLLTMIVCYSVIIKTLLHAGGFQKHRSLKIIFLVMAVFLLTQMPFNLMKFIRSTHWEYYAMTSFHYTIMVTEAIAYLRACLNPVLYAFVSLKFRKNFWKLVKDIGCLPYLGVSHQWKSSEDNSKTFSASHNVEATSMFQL
CCR6 antag = blocks CCL20-driven beta-arrestin recruitment at human CCR6 | CHO-K1 CCR6 PathHunter beta-arrestin, luminescence, CCL20-stimulated | inhibition, % at 20 µM | hit rate 0.49% among 340,000 | AID 493098;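 active = compounds whose inhibition of the agonist-driven luminescence signal at 20 µM reaches about 50%, limit read from the data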;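 also: cells stimulated with CCL20 at 14 nM final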
EBI2 block = blocks human EBI2 receptor beta-arrestin signaling | P32249 | EBI2 beta-arrestin recruitment, luminescence, 7a,25-OHC stimulated | inhibition, % at 5 µM | hit rate 0.81% among 360,000 | AID 651636; in the data active = inhibition above about 38%;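 also: enzyme fragment complementation signal reports receptor beta-arrestin coupling in cells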
APJ ag conf = APJ receptor agonism confirmation | shares compounds with APJ agonist | CHO-K1 APJ PathHunter beta-arrestin, luminescence | activation, % at 20 µM | hit rate 10% among 310;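 active = activation above 40%, taking the highest of four retests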
APJ antag conf = confirmation of human APJ apelin receptor antagonists; APJ beta-arrestin recruitment, luminescence, antagonist mode; AID 2766; inhibition, % at 20 µM; shares compounds with APJ antag; hit rate 66% among 950; in the data active = inhibition above about 50%
CXCR6 confirm = CXCR6 antagonism confirmation, single concentration; shares compounds with CXCR6 block; CHO-K1 CXCR6 PathHunter beta-arrestin, luminescence; inhibition, % at 20 µM; hit rate 65% among 700; AID 602409;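 active = mean inhibition over four retests above 40%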;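 also: receptor stimulated with 10 nM CXCL16 agonist; beta-galactosidase fragment complementation upon beta-arrestin recruitment to receptor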
MOR ag counter = counter-screen for mouse HTR2A agonists: human mu opioid receptor agonists; shares compounds with m5-HT2A agonist; U2OS OPRM1 beta-arrestin PathHunter, luminescence; DMSO 0%, DAMGO 9.3 µM 100%; activation, % at 9.3 µM; hit rate 5.3% among 2,300; AID 624380;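 active = mean activation above the mean of DMSO-only wells plus 3 SD, cut at about 0.5% in these data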
Target sequence (P35372 whole entry, looked up): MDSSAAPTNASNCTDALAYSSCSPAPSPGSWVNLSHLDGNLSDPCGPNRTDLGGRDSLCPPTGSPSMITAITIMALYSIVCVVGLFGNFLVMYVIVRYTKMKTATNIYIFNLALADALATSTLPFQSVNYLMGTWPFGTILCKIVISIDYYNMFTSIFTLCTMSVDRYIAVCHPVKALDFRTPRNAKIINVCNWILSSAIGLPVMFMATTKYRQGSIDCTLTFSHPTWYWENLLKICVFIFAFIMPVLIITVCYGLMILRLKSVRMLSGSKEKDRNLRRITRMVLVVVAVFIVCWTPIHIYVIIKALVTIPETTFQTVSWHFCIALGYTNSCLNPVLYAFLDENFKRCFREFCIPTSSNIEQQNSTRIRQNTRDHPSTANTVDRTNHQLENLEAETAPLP
m5-HT2A ag conf = mouse HTR2A agonism confirmed | shares compounds with m5-HT2A agonist | CHO-K1 PathHunter beta-arrestin recruitment, luminescence; DMSO 0%, 30 µM serotonin 100% | activation, % at 7.6 µM | hit rate 19% among 2,300 | AID 624381;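 active = mean activation across triplicates above the hit threshold derived in the original primary screen, cut at about 15% in these data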
EBI2 conf = EBI2 (human) antagonism, single concentration confirmation | shares compounds with EBI2 block | hit rate 29% among 2,400 | inhibition, % at 5 µM | EBI2 beta-arrestin luminescence, 7a,25-OHC antagonism;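 active = inhibition of at least 50%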
EBI2 agonist = EBI2 agonism counter-screen; EBI2-expressing cells, agonist mode, luminescence, 60 min; 0% vehicle, 100% 7α,25-dihydroxycholesterol control; AID 652000; shares compounds with EBI2 block; activation, % at 5 µM; 2,400 tested, under 10 active;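 active = activation of at least 50%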
bGal counter = counter-screen for EBI2 antagonists: E. coli beta-galactosidase inhibition; shares compounds with EBI2 block; purified beta-galactosidase, luminescent Galacton Star, 15 min; inhibition, % at 5 µM; hit rate 1% among 2,400;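 active = replicate-average signal at least 3 plate SD below neutral wells, shown as high inhibition, flagging enzyme-inhibiting false positives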;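 also: higher means stronger loss of beta-gal luminescence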
Large screens that a line does not name were inactive (follow-up assays come after a bar, where shown).

O=C(NNc1c2ccccc2nc2ccccc12)c1ccc(O)cc1	APJ antag 41.3, CCR6 antag 56.5 | APJ antag conf 69.1
Clc1cccc(Cl)c1CSc1nnc(-c2ccncc2)s1	APJ agonist 69.5 | APJ ag conf inactive
CC(C)(C)OC(=O)NCCCCCc1cn([C@@H](CO)C(=O)NCCCCCCCCCCC(=O)N2CCN(C(=O)OC(C)(C)C)CC2)nn1	m5-HT2A agonist 14.9, APJ agonist 45.0 | APJ ag conf 52.0 | MOR ag counter inactive | m5-HT2A ag conf 18.9
Cc1sc2ncnc(SCC(=O)NC(C)(C)C)c2c1C	none
O=C(NN1C(=O)/C(=C\c2ccc(O)c([N+](=O)[O-])c2)SC1=S)c1ccccc1Cl	APJ antag 55, CCR6 antag 60 | APJ antag conf 102
COc1ccc(C(=O)Nc2ccc(N3CCCCCC3)cc2)cc1S(=O)(=O)N1CCOCC1	none
CCc1ccc(N2CC(C(=O)Nc3ccc4c(c3)OCO4)CC2=O)cc1 (stereo not drawn)	none
COc1cc([N+](=O)[O-])ccc1NC(=O)/C=C/C(=O)O	none
CC(C)(C)OC(=O)N1CCC[C@H]1c1nnc(SCC(=O)Nc2ccc(Br)cc2)o1	APJ antag 55.4, CXCR6 block 35.8 | APJ antag conf 72.2
CN(C(=O)c1ccc(NC(=O)Cc2cccc(NC(=O)C3CCN(C(=O)C4CCCC4)CC3)c2)cc1)C1CCCC1	none
COc1ccc(S(=O)(=O)N(C)[C@H]2C[C@H]3c4cc(Oc5ccccc5C)ccc4CCN3C(=O)[C@H]2[C@H](C)O)cc1	none (no result: APJ agonist, APJ antag, CCR6 antag)
CC(=O)Nc1cccc(-c2ccnc3c2CC(C)(C(=O)Nc2cccc(Oc4ccccc4)c2)O3)c1 (stereo not drawn)	none (no result: APJ agonist, APJ antag, CCR6 antag)
O=[N+]([O-])c1ccc(/C=N/n2c(COc3ccccc3)n[nH]c2=S)cc1	APJ agonist 14.2 | APJ ag conf inactive
Cc1cccc(-n2c(C)cc(/C=C3\C(=N)N4N=C(CC(C)C)SC4=NC3=O)c2C)c1	none
O=S(=O)(/N=C(/c1ccccc1)N1CCOCC1)c1ccc(F)cc1F	none
CCOC(CNC(=O)c1cccn2c(=O)c3cc(Cl)ccc3nc12)OCC	APJ antag 50.5 | APJ antag conf inactive
CCc1ccc(NC(=S)Nc2cccc3cnccc23)cc1	APJ agonist 15.0, EBI2 block 50.4 | APJ ag conf inactive | EBI2 conf inactive | EBI2 agonist inactive | bGal counter inactive
COc1cccc(N2CCN(c3ncnc4c3cnn4-c3ccc(C)cc3C)CC2)c1	m5-HT2A agonist 15.0, APJ agonist 15.8 | APJ ag conf inactive | MOR ag counter 3.0 | m5-HT2A ag conf inactive
CCN1C(=O)/C(=C\C=C2/C=CC=CN2CC)SC1=S	APJ antag 65.0, CXCR6 block 54.4, CCR6 antag 63.9 | APJ antag conf 121.7
Cc1ccc(S(=O)(=O)N(Cc2ccc(C(F)(F)F)cc2)C(=O)N2CCN(C)CC2)cc1	none
COc1ccc(CCC(=O)NCCc2nc3ccccc3[nH]2)cc1	none
COc1cc(/C=C2\SC(=S)N(NC(=O)c3cccnc3)C2=O)ccc1O	APJ antag 42 | APJ antag conf 95
Cc1[nH]c2ccccc2c1C(=O)COC(=O)C1CC(O)CN1S(=O)(=O)c1ccc(Cl)cc1 (stereo not drawn)	m5-HT2A agonist 14.8, APJ agonist 28.0 | APJ ag conf inactive | MOR ag counter inactive | m5-HT2A ag conf inactive
O=C(CCl)c1ccc2[nH]c(=O)oc2c1	APJ antag 83.5 | APJ antag conf inactive
CN(C)c1ccc(/C=C2\N=C(c3ccc(Cl)c([N+](=O)[O-])c3)NC2=O)cc1	APJ antag 52.2, CXCR6 block 44.7, CCR6 antag 63.0 | APJ antag conf 104.5
CN(C)c1ccc(C=c2c3ccccc3n3c2cc(-c2ccc(Cl)cc2)[n+]3C)cc1	none (no result: APJ agonist, APJ antag)
O=C(CCC1CCCC1)N1CCN(C(=O)COc2ccccc2)CC1	none
O=C(c1ccc(Br)o1)N1CCN(c2ccccn2)CC1	none
CCN1/C(=C/c2ccc3cc(C)ccc3[n+]2CC)Sc2ccc3sccc3c21	APJ antag 40 | APJ antag conf 56
COc1cc(/C=C2\SC(=S)N(Nc3ccccc3)C2=O)ccc1O	APJ antag 56, CXCR6 block 51, CCR6 antag 74 | APJ antag conf 97
CCOc1ccc(N=Cc2ccc3ccccc3c2)cc1	none
CCN1CCc2c(C#N)c(N3CCCCC3)nc(NCc3ccccc3)c2C1	none
O=C(c1ccccc1)n1c2ccccc2c(=O)n1-c1ccccc1CCl	none (no result: APJ agonist, APJ antag, CCR6 antag)
C[C@@H]1CN([C@H](C)CO)S(=O)(=O)c2ccc(Br)cc2O[C@H]1CN(C)C(=O)C1CC1	none (no result: APJ agonist, APJ antag, CCR6 antag)
Cc1c(Cl)sn(-c2ccc(Cl)cc2)c1=O	m5-HT2A agonist 17.1, APJ agonist 25.6, CXCR6 block 74.5, CCR6 antag 91.9, EBI2 block 69.8 | APJ ag conf inactive | CXCR6 confirm 94.5 | MOR ag counter 3.3 | m5-HT2A ag conf inactive
Cc1ccsc1C(=O)N(C)CC(=O)N(CC(C)C)c1c(N)n(CC(C)C)c(=O)[nH]c1=O	none
Cc1ccc(-n2ncc3c(N4CCCC4)ncnc32)c(C)c1	none
CN(C(=O)COC(=O)c1ccccc1Cc1ccccc1)C1CCS(=O)(=O)C1 (stereo not drawn)	none
CCN1/C(=C2\C(=O)N(C)C(=S)N2C)C=Cc2cc(OC)ccc21	none
